Laboratory results as given in ChEMBL document CHEMBL4196059, “Design, synthesis, and biological evaluation of stable β6.3-Helices: Discovery of non-hemolytic antibacterial peptides” (Eur J Med Chem, 2018).
pKd: −log10 of the molar value. Calls of active or inactive are those of the source. No cut-off for these calls is given here.

How the values were obtained:
[1] = Hemolytic activity against human RBC at 12.5 uM after 1 hr by Drabkin's assay relative to control; type: ADME, cell-based, Erythrocyte; conditions: human red blood cells (erythrocytes), read-out: Activity
Erythrocyte = assay: Hemolytic activity against human RBC after 1 hr by Drabkin's assay; type: ADME, cell-based
Pseudomonas aeruginosa = assay: Growth inhibition of Pseudomonas aeruginosa ATCC 27853 at 32 ug/ml after 18 hrs; type: functional; conditions: ATCC 27853, 18 h, read-out: GI
In short: (§1)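 Mid-log cultures were prepared as above and seeded at 5×10^5 CFU/mL with compound at a final 32 μg/mL, then held static at 37 °C for 18 h. Growth was read as OD600. Percent inhibition was calculated against media-only and bacteria-only controls on the same plate.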

[2] = Hemolytic activity against human RBC at 0.78 uM after 1 hr by Drabkin's assay relative to control; type: ADME, cell-based, Erythrocyte; conditions: human red blood cells (erythrocytes), read-out: Activity
[3] = Hemolytic activity against human RBC at 25 uM after 1 hr by Drabkin's assay relative to control; type: ADME, cell-based, Erythrocyte; conditions: human red blood cells (erythrocytes), read-out: Activity
[4] = Hemolytic activity against human RBC at 6.25 uM after 1 hr by Drabkin's assay relative to control; type: ADME, cell-based, Erythrocyte; conditions: human red blood cells (erythrocytes), read-out: Activity
[5] = Hemolytic activity against human RBC at 3.125 uM after 1 hr by Drabkin's assay relative to control; type: ADME, cell-based, Erythrocyte; conditions: human red blood cells (erythrocytes), read-out: Activity
Acinetobacter baumannii = assay: Growth inhibition of Acinetobacter baumannii ATCC 19606 at 32 ug/ml after 18 hrs; type: functional; conditions: ATCC 19606 = CIP 70.34 = JCM 6841, 18 h, read-out: GI; in short: as §1
Cryptococcus neoformans = assay: Growth inhibition of Cryptococcus neoformans H99 ATCC 208821 at 32 ug/ml after 24 hrs by resazurin dye-based microspectrophotometric assay; type: functional; conditions: var. grubii H99 ATCC 208821, 24 h, read-out: GI
In short: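 Yeasts were grown 3 days on YPD agar at 30 °C, suspended from five colonies and diluted in YNB broth to a final 2.5×10^3 CFU/mL. Compound at a final 32 μg/mL; incubated 24 h at 35 °C without shaking. C. albicans was read at OD530. C. neoformans was read as OD600–570 after resazurin (0.001% final) and a further 2 h at 35 °C. Fluconazole was the standard.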

Staphylococcus aureus = assay: Growth inhibition of methicillin-resistant Staphylococcus aureus ATCC 43300 at 32 ug/ml after 18 hrs; type: functional; conditions: ATCC 43300, 18 h, read-out: GI
In short: (§2)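 Mid-log cultures in cation-adjusted Mueller Hinton broth were added at 5×10^5 CFU/mL to wells at a final compound concentration of 32 μg/mL. Plates stood at 37 °C for 18 h. Growth was read by OD600, and % inhibition was computed against media-only and untreated-bacteria controls.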

[6] = Hemolytic activity against human RBC at 1.56 uM after 1 hr by Drabkin's assay relative to control; type: ADME, cell-based, Erythrocyte; conditions: human red blood cells (erythrocytes), read-out: Activity
Candida albicans = assay: Growth inhibition of Candida albicans ATCC 90028 at 32 ug/ml after 24 hrs by OD530 light-scattering microspectrophotometric method; conditions: ATCC 90028, 24 h, read-out: GI
[7] = Induction of pore formation in DOPC vesicles at 20 uM after 3 hrs by carboxyfluorescein dye leakage assay; conditions: in the assay text read “after 3 mins” for “after 3 hrs”
In short: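 POPC or DOPC liposomes were hydrated in 10 mM HEPES, 100 mM KCl, pH 7.4, containing 50 mM carboxyfluorescein. Size was checked by dynamic light scattering, and vesicles were used at 2.2×10^10 per mL. Peptide at 20 μM was equilibrated with vesicles for 3 min, and dye leakage was measured.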

[8] = Hemolytic activity against human RBC at 0.39 uM after 1 hr by Drabkin's assay relative to control; type: ADME, cell-based, Erythrocyte; conditions: human red blood cells (erythrocytes), read-out: Activity
Klebsiella pneumoniae = assay: Growth inhibition of multidrug-resistant Klebsiella pneumoniae ATCC 700603 at 32 ug/ml after 18 hrs; type: functional; conditions: ATCC 700603, 18 h, read-out: GI; in short: as §2
[9] = Hemolytic activity against human RBC at 50 uM after 1 hr by Drabkin's assay relative to control; type: ADME, cell-based, Erythrocyte; conditions: human red blood cells (erythrocytes), read-out: Activity
Escherichia coli = assay: Growth inhibition of Escherichia coli ATCC 25922 at 32 ug/ml after 18 hrs; type: functional; conditions: ATCC 25922, 18 h, read-out: GI; in short: as §1
Lipid bilayer = assay: Binding affinity to POPC vesicles by surface plasmon resonance spectroscopy
In short: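 SPR on a dextran chip carrying immobilized POPC liposomes, with running buffer of 10 mM HEPES and 100 mM KCl at pH 7.4. Peptides in PBS were flowed at 25 μL/min at 10–1000 μM, with reference-subtracted response units. KD and Rmax were fitted from maximum response versus concentration. Regeneration used 20 mM CHAPS followed by fresh liposomes.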

| SMILES | hemolysis at 1 h, 12.5 µM [1] [%] | Activity (Erythrocyte) | inhibition of growth at 32 µg/mL (Pseudomonas aeruginosa) [%] | hemolysis at 1 h, 0.78 µM [2] [%] | hemolysis at 1 h, 25 µM [3] [%] | hemolysis at 1 h, 6.25 µM [4] [%] | hemolysis at 1 h, 3.125 µM [5] [%] | inhibition of growth at 32 µg/mL (Acinetobacter baumannii) [%] | inhibition of growth at 32 µg/mL (Cryptococcus neoformans) [%] | inhibition of growth at 32 µg/mL (Staphylococcus aureus) [%] | hemolysis at 1 h, 1.56 µM [6] [%] | inhibition of growth at 32 µg/mL (Candida albicans) [%] | Activity [7] | hemolysis at 1 h, 0.39 µM [8] [%] | inhibition of growth at 32 µg/mL (Klebsiella pneumoniae) [%] | hemolysis at 1 h, 50 µM [9] [%] | inhibition of growth at 32 µg/mL (Escherichia coli) [%] | pKd (Lipid bilayer) | Rmax (Lipid bilayer) |
| --- | --- | --- | --- | --- | --- | --- | --- | --- | --- | --- | --- | --- | --- | --- | --- | --- | --- | --- | --- |
| O=CN1CCCN1C(=O)N1CCC[C@H]1C(=O)N1CCCN1C(=O)N1CCC[C@H]1C(=O)N1CCCN1C(=O)N1CCC[C@H]1C(=O)N1CCCN1C(=O)N1CCC[C@H]1C(=O)N1CCCN1C(=O)N1CCC[C@H]1C(=O)N1CCCN1C(=O)N1CCC[C@H]1C(=O)N1CCCN1C(=O)N1CCC[C@H]1C(=O)N1CCCN1C(=O)N1CCC[C@H]1C(=O)NCCO | -0.23 | Dose-dependent effect | -4.91 | 0.08 | -0.23 | -0.17 | 0.02 | 12.3 | -8.24 | 16.5 | -0.17 | 5.4 | inactive | -0.11 | 3.23 | -0.17 | 3.23 | – | – |
| CC(C)(C)OC(=O)N1CCC[C@H]1C(=O)N1CCCN1C(=O)N1CCC[C@H]1C(=O)N1CCCN1C(=O)N1CCC[C@H]1C(=O)N1CCCN1C(=O)N1CCC[C@H]1C(=O)N1CCCN1C(=O)N1CCC[C@H]1C(=O)N1CCCN1C(=O)N1CCC[C@H]1C(=O)N1CCCN1C(=O)N1CCC[C@H]1C(=O)N1CCCN1C(=O)N1CCC[C@H]1C(=O)N1CCCN1C(=O)OCc1ccccc1 | -0.17 | Dose-dependent effect | -8.18 | 0.15 | -0.23 | -0.11 | 0.02 | 17.8 | -3.43 | 20.7 | -0.04 | 2.92 | inactive | -0.04 | 5.27 | -0.42 | 5.27 | 3.36 | 632 |
| CC(C)(C)OC(=O)[C@@H]1CCCN1C(=O)N1CCCN1C(=O)[C@@H]1CCCN1C(=O)N1CCCN1C(=O)[C@@H]1CCCN1C(=O)N1CCCN1C(=O)[C@@H]1CCCN1C(=O)N1CCCN1C(=O)[C@@H]1CCCN1C(=O)N1CCCN1C(=O)[C@@H]1CCCN1C(=O)N1CCCN1C(=O)[C@@H]1CCCN1C(=O)N1CCCN1C(=O)[C@@H]1CCCN1C(=O)N1CCCN1C(=O)OCc1ccccc1 | -0.04 | Dose-dependent effect | -6.76 | 0.04 | -0.41 | -0.37 | -0.12 | 15.9 | -8.19 | 20.5 | -0.24 | 5.75 | inactive | 0.08 | -1.93 | -0.73 | -1.93 | 2.59 | 2640 |
| CC(=O)N1CCCN1C(=O)N1CCC[C@H]1C(=O)N1CCCN1C(=O)N1CCC[C@H]1C(=O)N1CCCN1C(=O)N1CCC[C@H]1C(=O)N1CCCN1C(=O)N1CCC[C@H]1C(=O)N1CCCN1C(=O)N1CCC[C@H]1C(=O)N1CCCN1C(=O)N1CCC[C@H]1C(=O)N1CCCN1C(=O)N1CCC[C@H]1C(=O)N1CCCN1C(=O)N1CCC[C@H]1C(=O)NCCO | -0.33 | Dose-dependent effect | -0.44 | -0.16 | 0 | 0.08 | -0.12 | 6.55 | -0.86 | 16.5 | -0.12 | 2.45 | inactive | – | 10.7 | -0.57 | 10.7 | 3.21 | 460 |
| CC(C)(C)OC(=O)[C@@H]1CCCN1C(=O)N1CCCN1C(=O)[C@@H]1CCCN1C(=O)N1CCCN1C(=O)[C@@H]1CCCN1C(=O)N1CCCN1C(=O)[C@@H]1CCCN1C(=O)N1CCCN1C(=O)[C@@H]1CCCN1C(=O)N1CCCN1C(=O)[C@@H]1CCCN1C(=O)N1CCCN1C(=O)[C@@H]1CCCN1C(=O)N1CCCN1C(=O)[C@@H]1CCCN1C(=O)N1CCCN1C(=O)[C@@H]1CCCN1C(=O)N1CCCN1C(=O)[C@@H]1CCCN1C(=O)N1CCCN1C(=O)[C@@H]1CCCN1C(=O)N1CCCN1C(=O)[C@@H]1CCCN1C(=O)N1CCCN1C(=O)[C@@H]1CCCN1C(=O)N1CCCN1C(=O)[C@@H]1CCCN1C(=O)N1CCCN1C(=O)[C@@H]1CCCN1C(=O)N1CCCN1C(=O)[C@@H]1CCCN1C(=O)N1CCCN1C(=O)OCc1ccccc1 | -0.33 | Dose-dependent effect | -0.85 | -0.2 | -0.49 | -0.24 | -0.33 | -19 | -1.18 | 25.3 | -0.16 | 4.41 | inactive | -0.24 | 8.57 | -0.55 | 8.57 | – | – |
